Only some compounds are listed: those with a hit (about 3.5% of all), similar ones and a draw of the others.
MrgX1 agonist: agonists of human MrgX1 receptor, primary screen, HEK293 cells, Fluo-4 calcium flux. Mas-related G-protein coupled receptor member X1 (Homo sapiens), Q96LB2. Fluo-4 calcium fluorescence, agonist mode; stronger effect = higher value. B-score at 10 µM. hit rate 0.44% among 310,000. AID 588627, 2011;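 active = calcium response B-score plate-corrected fluorescence ratio at least 3 library SD, with starting fluorescence B-score inside 5 SD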
Target sequence (Q96LB2 whole entry, looked up): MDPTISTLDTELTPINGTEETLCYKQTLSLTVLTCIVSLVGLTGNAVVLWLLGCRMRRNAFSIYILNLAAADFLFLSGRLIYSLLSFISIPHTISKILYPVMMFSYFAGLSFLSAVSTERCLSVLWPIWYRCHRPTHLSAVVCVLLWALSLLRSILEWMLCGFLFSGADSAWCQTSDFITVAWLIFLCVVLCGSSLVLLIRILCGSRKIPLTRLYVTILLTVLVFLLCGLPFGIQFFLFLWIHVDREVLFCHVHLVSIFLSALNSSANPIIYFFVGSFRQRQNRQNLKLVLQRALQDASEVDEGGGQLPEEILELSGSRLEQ
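Assay system: stable human MrgX1 HEK293 cell line. Quantity: 15,000 cells per well. Schedule: cells plated overnight, dye loaded 0.5 h 37 °C, 0.5 h room temperature. Detection: Fluo-4 NW calcium-flux fluorescence, kinetic read. Read-out basis: peak-minus-minimum fluorescence over baseline, converted to B scores. Control set: positive and negative control wells on each plate.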
MrgX1 allo act: positive allosteric modulators of MrgX1, primary screen, HEK293 cells, Fluo-4 calcium flux. Mas-related G-protein coupled receptor member X1 (Homo sapiens), Q96LB2. FDSS; stronger effect = higher value. B-score at 10 µM. hit rate 0.63% among 310,000. AID 588675, 2011;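 active = plate-corrected calcium response at least 3 library SD above typical, normal starting fluorescence, not activating the receptor alone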;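 note: compound read alongside a low EC10 to EC30 dose of BAM8-22 agonist; peak minus trough fluorescence over baseline measured at the second addition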
RGS4 inh: RGS4 inhibitors, primary screen, cell-based, HEK293 M3R inducible RGS4, calcium flux. Regulator of G-protein signaling 4 (Homo sapiens), P49798. B-score at 10 µM. AID 463165, 2010. hit rate 0.45% among 310,000. Fluo-4 calcium flux; stronger effect = higher value; triggered by carbachol at its EC20;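 active = B-score, a plate-corrected calcium signal, over three deviations above library mean, with baseline fluorescence within five deviations of library mean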;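 note: RGS4 expression induced by doxycycline in cells with stable M3 receptor; B-score is computed from the integrated fluorescence ratio over baseline after carbachol; higher B-score means a larger calcium signal and so more RGS4 inhibition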
Target sequence (P49798 whole entry, looked up): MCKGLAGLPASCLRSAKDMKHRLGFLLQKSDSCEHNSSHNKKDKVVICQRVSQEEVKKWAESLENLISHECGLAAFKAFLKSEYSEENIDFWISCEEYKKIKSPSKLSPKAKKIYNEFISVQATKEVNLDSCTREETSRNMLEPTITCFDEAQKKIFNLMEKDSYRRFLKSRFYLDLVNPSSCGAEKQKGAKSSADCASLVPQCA
MrgX1 antagonist: antagonists of human MrgX1 receptor, primary screen, HEK293 cells, Fluo-4 calcium flux; Mas-related G-protein coupled receptor member X1 (Homo sapiens), Q96LB2; BAM8-22 antagonism; stronger effect = lower value; B-score at 10 µM; hit rate 1.3% among 310,000;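 active = calcium-response B-score plate-corrected more than 3 library SD below zero, starting fluorescence within 5 deviations, no agonist response on first addition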;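 note: peak minus trough fluorescence over baseline after final BAM8-22 challenge near maximal dose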
RGS4 pot: RGS4 potentiators or activators, primary screen, cell-based, HEK293 M3R inducible RGS4, calcium flux | carbachol calcium flux Fluo4; stronger effect = lower value | B-score at 10 µM | hit rate 0.92% among 310,000;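 active = B-score of the integrated calcium signal more than 4 SD below the library mean, with starting fluorescence not abnormally high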;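 note: negative B-score means reduced calcium response which marks RGS4 activation or potentiation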
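Assay system: HEK293 FlpIn-TREx cells, stable M3R, doxycycline-inducible RGS4 / Probe or stimulus: carbachol, ECmax concentration / Times: overnight RGS4 induction, 30 min dye load 37 °C, 20 min compound RT / Signal: kinetic calcium fluorescence imaging with Fluo4-AM dye, 2 µM / Measure: Agonist-evoked peak-minus-minimum fluorescence over baseline, integrated ratio, B score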
MrgX1 ant reconf: MrgX1 receptor antagonists, duplicate retest, confirmation, HEK293 cells, Fluo-4 calcium flux; remaining BAM8-22 calcium response % of control (stronger effect = lower value), % at 10 µM; shares compounds with MrgX1 antagonist; hit rate 19% among 2,300; BAM8-22 calcium flux; stronger effect = lower value;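 active = remaining agonist calcium response no higher than 100% minus 3 SD of agonist-only control wells, with starting fluorescence near control levels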;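 note: agonist BAM8-22 given at a near maximal EC90 to ECmax level; peak minus minimum fluorescence divided by baseline after agonist addition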
HEK293 Ca flux: nonspecific calcium signal in parental HEK293, confirmation, counter-screen for MrgX1 antagonist project, parental HEK293 cells, Fluo-4 calcium flux; fluorescence ratio F(max-min)/F0 at 10 µM; AID 624111, 2012; hit rate 2% among 4,000; shares compounds with MrgX1 antagonist; Fluo-4 calcium fluorescence, FDSS;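 active = duplicate-averaged calcium fluorescence ratio at least three times the standard deviation of buffer wells, a nonspecific response in parental cells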
HEK293 Ca counter: calcium response in parental HEK293 cells, primary screen, counter-screen for MrgX1 allosteric activator project, cell-based, Fluo-4 calcium flux, duplicate; shares compounds with MrgX1 antagonist; Fluo-4 fluorescence ratio; stronger effect = higher value; fluorescence ratio F(max-min)/F0 at 10 µM; hit rate 0.4% among 4,000; AID 624114, 2012;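 active = calcium fluorescence ratio, averaged over duplicates, at least 3 SD of the buffer-well ratio, meaning a nonspecific response in receptor-free cells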;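 note: untransfected parental HEK293 lacking MrgX1 used as counterscreen for MrgX1 allosteric activators; fluorescence change taken during the second addition on a kinetic imager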
HEK293 Ca cntr2: calcium response in parental HEK293 cells, primary screen, counter-screen for MrgX1 agonist project, cell-based, Fluo-4 calcium flux, duplicate, agonist mode; shares compounds with MrgX1 antagonist; Fluo-4 calcium fluorescence (FDSS); stronger effect = higher value; hit rate 8.7% among 4,000; AID 624115, 2012; fluorescence ratio F(max-min)/F0 at 10 µM;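 active = calcium fluorescence ratio at least three times the spread of buffer wells, meaning a non-specific response in parental cells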
Hits are given with their value; n = inactive; x = not tested or not shown.

SMILES | MrgX1 agonist | MrgX1 allo act | RGS4 inh | MrgX1 antagonist | RGS4 pot | MrgX1 ant reconf | HEK293 Ca flux | HEK293 Ca counter | HEK293 Ca cntr2
CN1CCOCCOCCN(C)C1=O | n | n | n | -4.59 | n | n | n | n | n
CS(=O)(=O)N(Cc1ccc(C(=O)N2CCc3ccccc3C2)cc1)c1ccccc1 | n | n | n | -7.5 | n | n | n | n | n
CCOC(=O)CC(=O)COc1nc2cc3c(nc2o1)CCCC3 | n | n | n | n | n | x | x | x | x
Cc1ccc(NC(=O)N2CCCC2C(=O)NCC2CCCO2)cc1 (stereo unspecified) | n | n | n | n | n | x | x | x | x
CCCCOc1ccc(-c2cc(C(F)(F)F)c(C#N)c(SCC(=O)O)n2)cc1 | n | n | n | n | n | x | x | x | x
COc1ccc(/C=C/c2nc(S(=O)(=O)c3ccccc3)c(NCCCN(C)C)o2)cc1OC | n | n | n | n | n | x | x | x | x
CCC(=O)N1CCc2cc(Br)cc(S(=O)(=O)CC(=O)OC)c21 | n | n | n | -5.91 | n | n | n | n | n
Cn1cc(S(=O)(=O)N2CCCC2)cc1C(=O)NCc1ccc(Cl)cc1 | n | n | n | n | n | x | x | x | x
COc1ccc(Cn2c(C)ccc2C)cc1 | n | n | n | -6.3 | n | n | n | n | n
Cc1cccc(C(=O)Nc2scc(-c3ccc(Br)cc3)c2C(=O)O)c1 | n | n | n | n | n | x | x | x | x
CCC(=O)Nc1nnc(-c2cccs2)s1 | n | n | n | -5.1 | n | n | n | n | n
Cc1ccccc1CN1C(=O)c2ccccc2S(=O)c2ccc(C(=O)NCCCN3CCOCC3)cc21 (stereo unspecified) | n | n | n | n | n | x | x | x | x
c1coc(CNc2c3c(nc4ccccc24)CCC3)c1 | n | n | n | -5.5 | n | n | n | n | n
CC1(C)CC(=O)C(C=Nc2cc(C(=O)c3ccccc3)ccc2N)=C(O)C1 | n | n | n | -6.8 | n | 73% | n | n | n
Fc1ccccc1-c1n[nH]c(=S)n1CC1CCCO1 (stereo unspecified) | n | n | n | -6.31 | n | n | n | n | n
COc1ccc(-n2c(=S)[nH]c3cc(C(=O)Nc4ccc(C)c(F)c4)ccc3c2=O)c(OC)c1 | n | n | n | -5 | n | n | n | n | n
COC(=O)c1ccc(CSc2nc(C)nc3sc(C)c(C)c23)o1 | n | n | n | -7.36 | n | n | n | n | n
CCOC(=O)c1ccc(-c2c(C(=O)OCC)oc3cc(O)c(CC)cc3c2=O)o1 | n | n | n | -4.8 | n | 80.3% | n | n | n
COc1ccc(/C=C2\Oc3cc(OCC(=O)N4CCC(C(=O)O)CC4)ccc3C2=O)c(OC)c1 | n | n | n | n | n | x | x | x | x
CCOCC(=O)Nc1ccc2c(c1)N(S(=O)(=O)c1cccs1)CCC2 | n | n | n | n | n | x | x | x | x
O=C(NNc1c2ccccc2nc2ccccc12)c1ccccc1O | n | n | n | n | n | x | x | x | x
CC(C)(C)N(Cc1ccccc1)C(=O)CSc1nc2ccccc2c(=O)[nH]1 | n | n | n | n | n | x | x | x | x
COc1ccc(C(=O)Nc2cc(OC)c(Cl)cc2Cl)cc1 | n | n | n | n | n | x | x | x | x
CCn1c(SCC(=O)Nc2cccc(C)n2)nc2c1c(=O)n(C)c(=O)n2C | n | n | n | -5.9 | n | n | n | n | n
O=C(O)CCC(=O)NCC1OCCc2ccccc21 (stereo unspecified) | n | n | n | -8.62 | n | n | n | n | n
SMILES | MrgX1 agonist | MrgX1 allo act | RGS4 inh | MrgX1 antagonist | RGS4 pot | MrgX1 ant reconf | HEK293 Ca flux | HEK293 Ca counter | HEK293 Ca cntr2
CC(=O)c1ccc(-n2c(CCC(=O)O)ccc2-c2cccs2)cc1 | n | n | n | n | n | x | x | x | x
COc1cccc(NC(=O)C2CCCN2C(=O)Nc2ccccc2)c1 (stereo unspecified) | n | n | n | n | n | x | x | x | x
CC1CCCCC1NC(=O)CN1CCN(Cc2ccccc2Cl)C1=O (stereo unspecified) | n | n | n | -10 | n | 84.3% | n | n | n
CCCOC(=O)c1cc(=O)[nH]c2ccccc12 | n | n | n | -4.7 | n | n | n | n | n
Cc1c(C(=O)O)sc2nc(-c3cccs3)cc(C(F)(F)F)c12 | n | n | n | n | n | x | x | x | x
Cc1oc2c(CN(C)C)c(O)ccc2c(=O)c1-c1ccc2ccccc2n1 | n | n | n | -8.6 | n | n | n | n | n
CC(C)(Oc1ccc(Cl)cc1)C(=O)OCC(=O)N1CCCC1 | n | n | n | -13 | n | n | n | n | n
CC1CCc2c(sc3ncnc(SC(C)C(=O)NCC4CCCO4)c23)C1 (stereo unspecified) | n | n | n | n | n | x | x | x | x
Clc1ccc(-c2nc3cc(CN4CCCCC4)ccc3o2)cc1 | n | n | n | n | n | x | x | x | x
Cn1cc(CNC(=O)C2CCC(=O)N(Cc3ccccc3F)C2)cn1 (stereo unspecified) | n | n | n | -4.7 | n | n | n | n | n
COCCN(C(=O)CNC(=O)c1cccs1)C(C(=O)NC(C)(C)C)c1ccccc1 (stereo unspecified) | n | n | n | n | n | x | x | x | x
O=C(Nc1ccc2[nH]ccc2c1)c1ccccc1 | n | n | n | -7.85 | n | 83.8% | n | n | n
O=C(c1sccc1Cl)N1CCN(Cc2ccc3c(c2)OCO3)CC1 | n | n | n | n | n | x | x | x | x
Cn1c(CBr)c(C(=O)c2ccc([N+](=O)[O-])cc2)c(=O)n(C)c1=O | n | n | n | n | n | x | x | x | x
O=C(CSc1nnc(CNC(=O)c2cccs2)o1)NC1CCCCC1 | n | n | n | -7.1 | n | n | n | n | n
CC1=NN(c2nc3ccccc3[nH]2)C(=O)C1Cc1ccccc1 (stereo unspecified) | n | n | n | n | n | x | x | x | x
CCOC(=O)C1CCCN(C(=O)Cc2ccc(OC)c(OC)c2)C1 (stereo unspecified) | n | n | n | -4.84 | n | n | n | n | n
Cc1ccc(NC(=O)CN(C)C(=O)COC(=O)CNS(=O)(=O)c2ccc(F)c(F)c2F)cc1 | n | n | n | n | n | x | x | x | x

Compound activity as filed in PubChem.
